# Compound activity (PubChem BioAssay)
# CAL PDZ FP-1: blocks peptide binding to human CAL PDZ domain; 330,000 tested, 0.02% active; purified CAL PDZ, TMR-peptide fluorescence polarization, 1 h; Q9HD26; inhibition, % at 20 µM;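 active means highest replicate inhibition of at least 40%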
#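 Test system: tagged CAL PDZ domain / Buffer or medium: sodium phosphate/NaCl buffer pH 7.4 with TCEP, IgG, Thesit / Reagent: TMR-labelled reporter peptide T*-PRC34 bound in PDZ groove / Compound dosing: single point, 20 µM / Schedule: 1 h incubation at room temperature before polarization reading / Technique: fluorescence polarization (mP) / Benchmarks: unlabelled peptide, DMSO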
# dFosB act-1: activators of mouse delta FosB homodimer | AID 493131 | purified delta FosB, TAMRA-CDK5 oligo fluorescence polarization; percent of positive-control signal above neutral wells | P13346 | activation, % at 25 µM | 340,000 tested, 0.99% active;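 active means mean activation above about 17%, with every replicate also reaching it, limit read from the data, passing the limit was not always enough; inconclusive means only one of the two conditions met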
# Target sequence (P13346 whole entry, looked up): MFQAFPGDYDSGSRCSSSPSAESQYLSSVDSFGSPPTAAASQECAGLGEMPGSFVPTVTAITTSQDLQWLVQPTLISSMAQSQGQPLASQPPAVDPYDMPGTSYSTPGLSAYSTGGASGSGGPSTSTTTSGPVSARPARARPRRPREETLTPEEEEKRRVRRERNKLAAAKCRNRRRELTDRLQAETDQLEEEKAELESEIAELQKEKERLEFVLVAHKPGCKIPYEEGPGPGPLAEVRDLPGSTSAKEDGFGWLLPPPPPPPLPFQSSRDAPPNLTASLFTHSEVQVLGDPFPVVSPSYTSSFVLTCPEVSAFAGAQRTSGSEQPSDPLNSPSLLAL
# CAL PDZ FP-2: CAL PDZ (human) peptide binding inhibition. 300,000 tested, 0.92% active. Q9HD26. inhibition, % at 24.9 µM. purified CAL PDZ, TMR-peptide fluorescence polarization, 1 h. AID 602252;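 active means mean inhibition of at least 30% with at least half of replicates also reaching 30%; inconclusive means no clear call, values can overlap the other calls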
# CDK5 inh: inhibitors of human CDK5/p35 kinase. inhibition, % at 10 µM. 330,000 tested, 0.01% active. Recombinant CDK5/p35, ADP-Glo luminescence, 60 min;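 active means highest replicate inhibition of at least 50% and at least 75% of replicates reaching 50%; inconclusive means only one of the two criteria met; inactive means both criteria failed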
# DYRK1A inh: Dyrk1A (rat) kinase inhibition | inhibition, % at 12.5 µM | ADP-Glo luminescence, NFATc1 peptide | 310,000 tested, 0.43% active | AID 504441; in the data active means inhibition above about 50%
# Rtt109 HAT inh: C. albicans Rtt109 histone acetyltransferase inhibition. 330,000 tested, 0.16% active. purified Rtt109/Vps75, ThioGlo CoA-SH fluorescence, 4 h. Q5AAJ8. inhibition, % at 34.9 µM;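 active means inhibition of at least 50% in every replicate; inconclusive means best replicate reaches 50% inhibition but some replicates fall short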
# dFosB act-2: enhances mouse delta FosB homodimer binding to DNA | shares compounds with dFosB act-1 | purified delta FosB, TAMRA-CDK5 oligo fluorescence polarization; normalised: neutral wells 0, positive control 100 | activation, % at 24.9 µM | 2,400 tested, under 10 active | AID 588690;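 active means highest replicate activation at or above 34% and every replicate reaching that threshold; inconclusive means meets only one of the two criteria; inactive means meets neither criterion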;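 further: higher polarization means more probe DNA bound by delta FosB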
# A number is an active result; n = inactive; u = inconclusive; x = not tested or not shown. Sampled rows, rich in hits. Any-hit rate of the full collection: about 2.2%.
SMILES,CAL PDZ FP-1,dFosB act-1,CAL PDZ FP-2,CDK5 inh,DYRK1A inh,Rtt109 HAT inh,dFosB act-2
O=C(Cn1cc([N+](=O)[O-])ccc1=O)NCC(=O)Nc1ccc(F)c(F)c1F,n,n,n,n,n,n,x
O=C(O)CCCNS(=O)(=O)c1ccc(NCc2ccccc2)c(C(=O)O)c1,x,n,n,n,n,n,x
CCCCn1c(CN2C(=O)c3ccccc3C2=O)nc2ccccc2c1=O,n,30,n,n,n,n,n
Cc1cc(SCC(=O)N/N=C/c2cccnc2)nc2c(C)cccc12,n,67,x,n,n,n,n
O=C(Nc1nnc(C2CC2)s1)c1cccc(S(=O)(=O)N2CCc3ccccc32)c1,n,51,n,n,n,n,n
O=C(Cn1c(=O)oc2cc(S(=O)(=O)N3CCCC3)ccc21)NC1CCCc2ccccc21 (stereo not given),n,26,x,n,n,n,n
C[C@]12CC[C@H](O)CC1=C[C@H](O)C1C2CC[C@@]2(C)C1CC[C@@]2(O)C#Cc1ccc(CN)cc1 (stereo not given in full),n,24,n,n,n,n,n
CC1(C)C=C(c2ccc(C=O)s2)CC(C)(C)N1C=O,n,n,n,n,n,n,x
COc1ccc(-n2c(SCC(=O)N3CCc4ccccc43)nnc2-c2c[nH]c3ccccc23)cc1,n,49,x,n,n,n,n
CS(=O)(=O)Nc1ccc(C2=NN(C(=O)c3ccco3)C(c3ccccc3)C2)cc1 (stereo not given),n,n,n,n,n,n,x
CC[N+]1(CC)CC2=Cc3c(ccc4ccccc34)C(C)C2C1 (stereo not given),n,n,x,n,n,n,x
CCc1nnc(NC(=O)c2cccc(S(=O)(=O)N3CCc4ccccc43)c2)s1,n,34,n,n,n,n,n
O=C(Nc1cccc(-c2nc3cccnc3s2)c1)c1ccc(Cl)nc1,n,27,n,n,n,n,n
COc1ccc(C(c2c(NC(=O)c3ccco3)sc(C)c2C)N2CCOCC2)cc1 (stereo not given),n,n,n,n,n,n,x
COc1cc(C=NO)nc(-c2ccccn2)c1,n,n,n,n,n,n,x
CC(=O)NC(=S)Nc1ccc(NC(=S)NC(=O)c2cccs2)cc1,n,37,n,n,n,n,n
Cc1ccc(C)c(N2CCN(C(=O)Cn3c(=O)oc4cc(S(=O)(=O)N5CCCC5)ccc43)CC2)c1,n,35,x,n,n,n,n
Nc1c(C(=O)Nc2ccc(Cl)cc2)sc2nc(N3CCOCC3)c3c(c12)CCCC3,n,n,n,n,n,n,x
O=C(Nc1nnc(CSCc2ccc(Cl)cc2)s1)c1cccc([N+](=O)[O-])c1,n,n,n,n,n,n,x
Cc1ccc2c(c1)C1NC(=S)NC(C)(O2)C1C(=O)Nc1ccc(Cl)cc1 (stereo not given),n,40,x,n,n,n,n
CC(=O)Nc1ccc(/C=C/c2nc(-c3ccccc3O)n[nH]2)cc1,n,24,n,n,n,n,n
NS(=O)(=O)c1ccc(NC(=O)c2ccc(-c3ccccc3)cc2)cc1,n,n,n,n,n,n,x
COCCN(C(=O)C(C)C)c1nnc(-c2cccc(C)c2)s1,x,n,n,n,n,n,x
Cc1ccccc1C(=O)O/N=C(\N)c1ccc([N+](=O)[O-])cc1,n,n,n,n,x,n,x
CN(C(=O)c1ccc(NC(=O)Cc2ccc(NC(=O)C3CCN(C(=O)C4CC4)CC3)cc2)cc1)C1CCCC1,n,n,n,n,n,n,x
SMILES,CAL PDZ FP-1,dFosB act-1,CAL PDZ FP-2,CDK5 inh,DYRK1A inh,Rtt109 HAT inh,dFosB act-2
O=C(CN1CCN(CCN2C(=O)c3cccc4cccc(c34)C2=O)CC1)c1ccc(F)cc1,n,33,n,n,n,n,n
CCC1Sc2ccc(S(=O)(=O)N3CCN(c4ccccc4)CC3)cc2NC1=O (stereo not given),n,n,n,n,n,n,x
N/C(CC(=O)Nc1ccc(F)c(Cl)c1)=N\OC(=O)c1cccs1,n,23,n,n,n,n,n
Oc1oc(-c2ccccc2Br)nc1C=Nc1ccc(Br)cn1,n,47,n,n,n,n,n
Cc1ccccc1NC(=S)NCc1ccc2c(c1)OCO2,n,n,n,n,n,n,x
COc1ccc(N2C(=O)CC(NNC(=O)c3ccc(Br)s3)C2=O)cc1 (stereo not given),n,45,n,n,n,n,n
CC(=O)c1c(C)[nH]c(C(=O)OCC(=O)N2CCc3ccccc32)c1C,n,29,n,n,n,n,n
O=C(OCC(=O)N1CCc2ccccc21)c1n[nH]c(=O)c2ccccc12,n,38,n,n,x,n,n
COc1cccc(/C=N/NC(=O)CCn2c3ccccc3c3ccccc32)c1,n,24,n,n,n,n,n
Cn1c(=O)c(=O)n(C)c2cc(S(=O)(=O)CCC(=O)Nc3cccc(C(F)(F)F)c3)ccc21,n,21,n,x,x,n,n
O=C(COC(=O)/C=C/c1cc(Br)ccc1F)Nc1ccc2[nH]c(=O)[nH]c2c1,n,41,n,n,n,n,n
C=CCNc1nc(Nc2ccc(-c3nc4ccccc4o3)cc2)nc(N2CCOCC2)n1,n,28,n,n,n,x,n
Cc1ccc(S(=O)(=O)Nc2cccc(-c3ccc4nncn4n3)c2)cc1,n,20,n,n,n,n,n
CCN1CCN(CC(=O)Nc2ccc(N(C)C)cc2)CC1,n,n,n,n,n,n,x
CC(=O)Nc1ccc2sc(NC(=O)CN3CCOCC3)nc2c1,n,n,x,n,n,n,x
Cc1ccccc1C(=O)Nc1cccc(NC(=S)NC(=O)c2cccs2)c1,n,50,n,n,n,n,n
O=C(Nn1c(C2CCCCC2)nc2ccccc2c1=O)c1ccc([N+](=O)[O-])cc1Cl,n,43,n,n,n,n,n
O=C(Nc1nc2ccccc2s1)c1cccc(S(=O)(=O)N2CCc3ccccc32)c1,n,34,n,n,n,n,n
O=C(Nc1nc2c(s1)CN(Cc1ccccc1)CC2)c1cccc(S(=O)(=O)N2CCc3ccccc32)c1,n,74,n,n,n,n,n
O=C(NC1CCCC1)C(c1ccc(F)cc1)N(C(=O)c1csnn1)c1ccccc1F (stereo not given),n,n,n,n,n,n,x
O=C1c2cccc3cccc(c23)C(=O)N1CCCN1CCN(c2ccc(F)cc2)CC1,n,46,n,n,n,n,n
CCc1ccc(C(=O)NCc2cnn(C)c2)s1,n,n,n,n,x,n,x
COc1ccccc1NC(=S)NCc1cccnc1,n,n,n,n,n,n,x
O=C(Cn1nc(C(=O)O)c2ccccc2c1=O)Nc1cc(S(=O)(=O)N2CCCCC2)ccc1Cl,n,n,n,n,n,n,x
